Test results published in ChEMBL document CHEMBL1240484, “New 4H-chromen-4-one and 2H-chromene derivatives as anti-picornavirus capsid-binders” (Bioorg Med Chem, 2010).

What was measured:
rhinovirus B14 [1] = assay: Antiviral activity against Human rhinovirus 14 infected in human HeLa cells after 3 days by plaque reduction assay; format: functional, organism-based; conditions: for IC50: Rhinovirus B, 72 h
Summary of the method: (§1)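 HeLa monolayers infected with ATCC HRV 14 or 1B at about 100 plaques per well, 1 h adsorption at 33 °C. Inoculum removed, then plaque overlay with fourfold drug dilutions from the MNTC. Three days at 33 °C, neutral red (0.2 mg/mL, PBS pH 7.4) staining and plaque count, triplicate wells. IC50 from log dose vs % reduction relative to mock-treated control. Otherwise % inhibition at MNTC is reported.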

[2] = Therapeutic index, ratio of TC50 for human HeLa cells to IC50 for HRV 14; format: cell-based; conditions: read-out: TI
Summary of the method: (§2)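 Therapeutic index calculated as TC50 for HeLa cells (XTT, 3 days) divided by IC50 for plaque reduction of HRV 14 or HRV 1B in HeLa cells.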

rhinovirus A1B = assay: Antiviral activity against Human rhinovirus 1B infected in human HeLa cells after 3 days by plaque reduction assay; format: functional, organism-based; conditions: for IC50: Rhinovirus A, 72 h; summary of the method: as §1
[3] = Cytotoxicity against human Hep2 cells assessed as maximum non-cytotoxic concentration after 3 days by XTT assay; format: cell-based, HEp-2
Summary of the method: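 Hep-2 cells grown in high-glucose DMEM, seeded at 2 × 10³ per well with twofold dilutions from the maximum soluble concentration, quadruplicate wells, 3 days at 37 °C in 5% CO2. XTT (final 0.15 mg/mL) for 4 h, read at 492/690 nm, plus microscopic scoring. MNTC is the highest dose causing no toxic effect or growth reduction.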

Enterovirus A71 [4] = assay: Antiviral activity against Human enterovirus 71 infected in human Hep2 cells after 2 days by plaque reduction assay; format: functional, organism-based; conditions: for IC50: Enterovirus A, HEp-2, 48 h; for Activity: HEp-2
Summary of the method: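 Inoculum removed, then plaque overlay with fourfold drug dilutions starting from the MNTC. Two days at 37 °C, neutral red (0.2 mg/mL in PBS pH 7.4) staining, plaques counted, triplicate wells. IC50 taken from log dose vs % plaque reduction.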

[5] = Therapeutic index, ratio of TC50 for human HeLa cells to IC50 for HRV 1B; format: cell-based; conditions: read-out: TI; summary of the method: as §2
[6] = Cytotoxicity against human HeLa cells assessed as maximum non-cytotoxic concentration after 3 days by XTT assay; format: cell-based
Summary of the method: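 HeLa cells seeded at 2 × 10³ per well with twofold compound dilutions from the maximum soluble concentration, quadruplicate wells, 37 °C in 5% CO2 for 3 days until controls were confluent. XTT added (final 0.15 mg/mL) for 4 h, absorbance read at 492 nm with 690 nm reference. Morphology also scored microscopically. […] MNTC is the highest dose with no toxicity or growth reduction.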

Enterovirus A71 [7] = assay: Antiviral activity against Human enterovirus 71 infected in human Hep2 cells at maximum non-cytotoxic concentration […] by plaque reduction assay; format: functional, HEp-2
[8] = Cytotoxicity against human HeLa cells after 3 days by XTT assay; format: cell-based; conditions: read-out: TC50
Summary of the method: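 HeLa cells seeded at 2 × 10³ per well with twofold compound dilutions from the maximum soluble concentration, quadruplicate wells, 37 °C in 5% CO2 for 3 days until controls were confluent. Morphology also scored microscopically. MNTC is the highest dose with no toxicity or growth reduction.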

rhinovirus B14 [9] = assay: Antiviral activity against Human rhinovirus 14 infected in human HeLa cells at maximum non-cytotoxic concentration after 3 days by plaque reduction assay; format: functional; summary of the method: as §1

Row | IC50 (rhinovirus B14 [1]) | IC50 (rhinovirus A1B) | IC50 (Enterovirus A71 [4]) | Compound | Activity (rhinovirus B14 [1]) | selectivity ratio [2] | Activity (rhinovirus A1B) | MNTC at 72 h [3] | Activity (Enterovirus A71 [4]) | selectivity ratio [5] | MNTC at 72 h [6] | inhibition (INH) (Enterovirus A71 [7]) | CC50 at 72 h [8] | inhibition (INH) (rhinovirus B14 [9])
1 | 8.28 µM | 7.13 µM | > 12.5 µM | Clc1ccc(/C=C/C2=Cc3cc(Cl)ccc3OC2)cc1 | Dose-dependent effect | 6.04 | Dose-dependent effect | 12.5 µM | Dose-dependent effect | 7.01 | 25 µM | 46.6% | 50 µM | 
2 |  |  |  | Clc1ccc(C2CCc3cc(Cl)ccc3O2)cc1 (centres undefined) |  |  |  | 10 µM |  |  |  |  |  | 
3 | 4.36 µM | 3.12 µM | > 50 µM | O=c1c(/C=C/c2ccccc2)coc2ccccc12 | Dose-dependent effect | > 45.9 | Dose-dependent effect | 50 µM | Dose-dependent effect | > 64.2 | > 200 µM | 34.6% | > 200 µM | 
4 | > 25 µM | 2.19 µM | > 25 µM | O=c1c(/C=C/c2ccc(Cl)cc2)coc2ccc(Cl)cc12 | Dose-dependent effect |  | Dose-dependent effect | 25 µM | Dose-dependent effect | 22.2 | 25 µM | 35.7% | 50 µM | 24.1%
5 | 15 µM | 5.27 µM | > 25 µM | O=c1c(/C=C/C=C/c2ccccc2)coc2ccccc12 | Dose-dependent effect | 3.33 | Dose-dependent effect | 25 µM | Dose-dependent effect | 9.49 | 25 µM | 39.8% | 50 µM | 
6 | 18.4 µM | 0.4 µM | > 50 µM | Clc1ccc(/C=C/C2=Cc3ccccc3OC2)cc1 | Dose-dependent effect | 5.44 | Dose-dependent effect | 50 µM | Dose-dependent effect | 250 | 50 µM | 49.7% | 100 µM | 
7 | 11.2 µM | 11.2 µM | > 50 µM | Clc1ccc2c(c1)C=C(/C=C/c1ccccc1)CO2 | Dose-dependent effect | 8.95 | Dose-dependent effect | 50 µM | Dose-dependent effect | 8.93 | 50 µM | 30.8% | 100 µM | 
8 | 5.52 µM | 4.54 µM | > 25 µM | O=c1c(/C=C/c2ccc(Cl)cc2)coc2ccccc12 | Dose-dependent effect | 9.06 | Dose-dependent effect | 25 µM | Dose-dependent effect | 11 | 25 µM | 21.6% | 50 µM | 
9 | 50 µM | 30.8 µM | > 50 µM | C1=C(/C=C/C=C/c2ccccc2)COc2ccccc21 | Dose-dependent effect | 2 | Dose-dependent effect | 50 µM | Dose-dependent effect | 3.24 | 50 µM | 29.5% | 100 µM | 
10 | 4.07 µM | 4.09 µM | > 25 µM | O=c1c(/C=C/C=C/c2ccc(Cl)cc2)coc2ccccc12 | Dose-dependent effect | 12.3 | Dose-dependent effect | 25 µM | Dose-dependent effect | 12.2 | 25 µM | 49.1% | 50 µM | 
